Assays:
[1] = Half life in Sprague-Dawley rat at 10 mg/kg, po; assay type: ADME, organism-based; settings: in vivo
Procedure, shortened: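 Half-life calculated from plasma profiles after oral dosing at 10 mg/kg. Rat: male Sprague-Dawley, 0.5% methylcellulose suspension, n = 3. Dog and cynomolgus monkey: Tween 80 (2.5 μL/mL) + 0.5 (w/v) MC suspension.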

[2] = Oral bioavailability in Beagle dog at 10 mg/kg; assay type: ADME, organism-based, Canis lupus familiaris; settings: Beagle, in vivo
Procedure, shortened: (§1)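 Plasma PK after 1 mg/kg i.v. and 10 mg/kg p.o.; %F from both routes. Rat: male Sprague-Dawley, oral 0.5% methylcellulose suspension, i.v. 20% NMP/20% ethanol/60% PEG 200, n = 3. Dog oral: Tween 80 2.5 μL/mL + 0.5% MC suspension. Monkey oral: same Tween/MC suspension; i.v. 10% NMP/10% ethanol/10% PEG/70% PEG200-water premix.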

[3] = Clearance in cynomolgus monkey at 1 mg/kg, iv; assay type: ADME, organism-based, Macaca fascicularis; settings: in vivo
Procedure, shortened: (§2)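 Intravenous dose of 1 mg/kg; clearance and Vz derived from the i.v. arm. Rat (male Sprague-Dawley) vehicle 20% NMP + 20% ethanol + 60% PEG 200, mean ± SD (n = 3). Dog vehicle 20% NMP + 20% EtOH + 10% PG + 50% PEG 200:water (3:2). Monkey vehicle 10% NMP + 10% ethanol + 10% PEG + 70% PEG200:water (3:2).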

[4] = (§3) AUC (0 to 24 hrs) in cynomolgus monkey at 10 mg/kg, po; assay type: ADME, organism-based, Macaca fascicularis; parameters: time < 24 hr, dose 10 mg/kg, route oral; settings: in vivo
Procedure, shortened: (§4)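 Single oral dose of 10 mg/kg. Cmax and AUC0-24 taken from the oral arm. Rat: male Sprague-Dawley, dosed in 0.5% methylcellulose suspension, mean ± SD (n = 3). Guinea pig: 20% NMP + 0.5% MC suspension, mean ± SD (n = 3). Dog and cynomolgus monkey: 2.5 μL/mL Tween 80 + 0.5 (w/v) MC suspension.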

[5] = (§5) Oral bioavailability in cynomolgus monkey at 10 mg/kg; assay type: ADME, organism-based, Macaca fascicularis; settings: in vivo; procedure, shortened: as §1
[6] = biological target: T1, Nuclear receptor subfamily 1 group I member 2 (Homo sapiens, UniProt O75469); assay: Activation of human PXR at 10 uM relative to rifampicin; assay type: ADME
T1 sequence (O75469 whole entry): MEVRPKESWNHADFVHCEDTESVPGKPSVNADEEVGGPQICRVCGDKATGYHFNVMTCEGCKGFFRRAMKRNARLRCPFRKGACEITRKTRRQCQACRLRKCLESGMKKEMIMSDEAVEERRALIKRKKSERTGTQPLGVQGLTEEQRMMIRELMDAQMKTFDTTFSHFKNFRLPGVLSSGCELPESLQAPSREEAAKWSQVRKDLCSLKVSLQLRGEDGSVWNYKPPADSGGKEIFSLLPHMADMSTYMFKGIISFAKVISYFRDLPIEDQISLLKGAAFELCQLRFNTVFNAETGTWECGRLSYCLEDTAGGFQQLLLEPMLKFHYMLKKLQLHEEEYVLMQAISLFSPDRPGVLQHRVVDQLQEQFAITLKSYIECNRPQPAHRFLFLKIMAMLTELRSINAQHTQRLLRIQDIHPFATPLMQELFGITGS
Procedure, shortened: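 Activation of human PXR with test compound at 10 µM, expressed relative to the rifampicin effect.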

[7] = (§6) AUC (0 to 24 hrs) in Beagle dog at 10 mg/kg, po; assay type: ADME, organism-based, Canis lupus familiaris; parameters: dose 10 mg/kg, time < 24 hr, route oral; settings: Beagle, in vivo; procedure, shortened: as §4
[8] = Tmax in Sprague-Dawley rat at 10 mg/kg, po; assay type: ADME, organism-based; settings: in vivo
Procedure, shortened: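 Tmax from oral 10 mg/kg dosing. Rat: male Sprague-Dawley, 0.5% MC suspension, n = 3. Guinea pig: 20% NMP + 0.5% MC suspension, n = 3. Dog and monkey: 2.5 μL/mL Tween 80 + 0.5% MC suspension.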

[9] = Ratio of drug uptake in brain to plasma of Sprague-Dawley rat at 10 mg/kg, po; assay type: ADME, organism-based; settings: read-out: BPR
[10] = Apparent volume of distribution in cynomolgus monkey at 1 mg/kg, iv; assay type: ADME, organism-based, Macaca fascicularis; settings: in vivo, read-out: Vz; procedure, shortened: as §2
[11] = Clearance in Beagle dog at 1 mg/kg, iv; assay type: ADME, organism-based, Canis lupus familiaris; settings: in vivo; procedure, shortened: as §2
[12] = Drug uptake in brain of Dunkin-Hartley guinea pig LPS-induced hyperalgesia pain model at 10 mg/kg, po administered 2 hrs prior to LPS challenge measured 7 hrs post dose; assay type: ADME, organism-based, Cavia porcellus; settings: read-out: Drug uptake
Procedure, shortened: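 Guinea pigs received compound orally, once daily, at 10, 30 or 100 mg/kg, 2 h before LPS was injected into the plantar surface of the right paw. Saline-injected animals served as the comparison for thermal hyperalgesia. Plasma and brain drug levels taken 7 h after dosing, mean of n = 6–9 per group, from a single experiment.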

[13] = Protein binding in cynomolgus monkey plasma at 10 uM after 5 hrs by equilibrium dialysis based LC-MS/MS analysis; assay type: ADME, cell-free, Macaca fascicularis; settings: read-out: PPB (converted)
Procedure, shortened: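 Equilibrium dialysis at 10 μM compound; result expressed as percent bound.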

[14] = Ratio of drug uptake in brain to plasma of Dunkin-Hartley guinea pig LPS-induced hyperalgesia pain model at 30 mg/kg, po administered 2 hrs prior to LPS challenge measured 7 hrs post dose; assay type: ADME, organism-based, Cavia porcellus; settings: read-out: BPR
Procedure, shortened: (§7)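 Guinea pigs dosed orally at 10, 30 or 100 mg/kg 2 h before intraplantar LPS in the right hind paw; thermal hyperalgesia scored. Plasma (ng/mL) and brain (ng/g) levels taken 7 h post dose; brain/plasma ratio computed. Means of 6–9 animals per group, single experiment.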

[15] = Plasma concentration in Dunkin-Hartley guinea pig LPS-induced hyperalgesia pain model at 30 mg/kg, po administered 2 hrs prior to LPS challenge measured 7 hrs post dose; assay type: ADME, organism-based, Cavia porcellus; procedure, shortened: as §7
[16] = tested on: Cynomolgus monkey; assay: as §3; assay type: ADME, organism-based, Macaca fascicularis; parameters: time < 24 hr, dose 10 mg/kg, route oral; settings: in vivo, 24 h; procedure, shortened: as §4
[17] = Ratio of plasma concentration in Dunkin-Hartley guinea pig LPS-induced hyperalgesia pain model to IC50 for mPGES1 in human whole blood; assay type: ADME; settings: in vivo
[18] = Plasma concentration in Dunkin-Hartley guinea pig MIA-induced osteoarthritic pain model at 250 mg/kg, po measured 2 hrs post dose; assay type: ADME, organism-based, Cavia porcellus
Procedure, shortened: (§8)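 Intra-articular MIA into the right shoulder joint on day 0; oral dosing at 100, 250 or 500 mg/kg on day 3, incapacitance (forelimb weight bearing) measured. Plasma concentration sampled 2 h post dose. Means of 6–8 animals per group, single experiment.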

[19] = tested on: Cynomolgus monkey; assay: as §5; assay type: ADME, organism-based, Macaca fascicularis; settings: in vivo; procedure, shortened: as §1
[20] = tested on: Cavia porcellus; assay: Analgesic activity in Dunkin-Hartley guinea pig MIA-induced osteoarthritic pain model assessed as reversal of incapacitance at 100 mg/kg, po administered on day 3 measured 6 to 7 hrs post dose relative to control; assay type: functional
Procedure, shortened: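 Day 0: monoiodoacetate injected into the right shoulder joint of guinea pigs; saline-injected animals as comparison. Day 3: compound given orally at 100, 250 or 500 mg/kg, and weight-bearing incapacitance on the injected forelimb measured. Plasma sampled at the PD time point, n = 6–8 per group, single experiment.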

[21] = biological target: T1, Nuclear receptor subfamily 1 group I member 2; assay: Activation of human PXR; assay type: ADME
[22] = Plasma concentration in Dunkin-Hartley guinea pig MIA-induced osteoarthritic pain model at 100 mg/kg, po measured 2 hrs post dose; assay type: ADME, organism-based, Cavia porcellus; procedure, shortened: as §8
[23] = Plasma concentration in Dunkin-Hartley guinea pig LPS-induced hyperalgesia pain model at 100 mg/kg, po administered 2 hrs prior to LPS challenge measured 7 hrs post dose; assay type: ADME, organism-based, Cavia porcellus; procedure, shortened: as §7
[24] = Ratio of drug uptake in brain to plasma of Beagle dog at 10 mg/kg, po; assay type: ADME, organism-based, Canis lupus familiaris; settings: read-out: BPR
[25] = tested on: Canis familiaris; assay: as §6; assay type: ADME, organism-based, Canis lupus familiaris; parameters: dose 10 mg/kg, time < 24 hr, route oral; settings: in vivo, 24 h; procedure, shortened: as §4

| SMILES | half-life [1] [h] | bioavailability [2] [%] | clearance [3] [mL/min/kg] | AUC(0-t) at 24 h [4] [ng·h/mL] | bioavailability [5] [%] | Activity [6] [%] | AUC(0-t) at 24 h [7] [ng·h/mL] | Tmax [8] [h] | Kp [9] | Vd [10] [L/kg] | clearance [11] [mL/min/kg] | fraction unbound at 5 h, 10 µM [13] | Kp [24] | other results |
| --- | --- | --- | --- | --- | --- | --- | --- | --- | --- | --- | --- | --- | --- | --- |
| Cc1cccc(Cl)c1Nc1nc2cc(C(=O)Nc3cc(C(F)(F)F)ccc3F)c3c(c2[nH]1)CC(C)(C)O3 | 7 | 40 | 1.6 | 7510 | 11 | 57 | 12900 | 4 | 0.04 | 2.1 | 3.5 |  |  |  |
| CC1(C)Cc2c(c(C(=O)Nc3ccc(F)c(C(F)(F)F)c3)cc3nc(Nc4c(F)cccc4Cl)[nH]c23)O1 | 4 | 15 |  |  |  | 34 | 8240 | 2 | 0.18 | 1.83 | 1.61 | 0.0052 | 0.72 | concentration at 7 h [12]: 96 ng/g; Kp at 7 h [14]: 0.6; concentration at 7 h [15]: 145 ng/mL; AUC [16]: 9669 ng·h/mL; Ratio [17]: 5; concentration at 2 h [18]: 1510 ng/mL; F [19]: 44%; Activity [20]: 48%; EC50 [21]: 2460 nM; concentration at 2 h [22]: 678 ng/mL; concentration at 7 h [23]: 1080 nM |
| CC1(C)Cc2c(c(C(=O)Nc3ccc(C(F)(F)F)cn3)cc3nc(Nc4c(Cl)cccc4Cl)[nH]c23)O1 | 2.7 |  | 8.5 | 3670 | 21 | 46 |  | 4 | 0.16 | 4.1 |  | 0.005 | 0.32 | AUC [25]: 4432 ng·h/mL |

Source: ChEMBL document CHEMBL4219124, “Alleviating CYP and hERG liabilities by structure optimization of dihydrofuran-fused tricyclic benzo[d]imidazole series - Potent, selective and orally efficacious microsomal prostaglandin E synthase-1 (mPGES-1) inhibitors: Part-2” (Bioorg Med Chem Lett, 2018)
